Source: ChEMBL document CHEMBL1687853, “Increased glycolytic ATP synthesis is associated with tafenoquine resistance in Leishmania major” (Antimicrob Agents Chemother, 2011)
Active and inactive are the calls of the source. The calls are words filed in the database; no cut-off is given here.

Tests used:
Leishmania major [1] = assay: Antileishmanial activity against wild type promastigotes of Leishmania major MHOM/JL/80/Friedlin assessed as inhibition of parasite growth after 72 hrs by MTT assay; format: functional, organism-based
How it was run: (§1)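 L. major Friedlin promastigotes, wild type or TFQ-resistant R4, were grown at 28°C in modified RPMI 1640 with 20% heat-inactivated FBS. R4 was selected stepwise from 2.5 to 4 μM TFQ over 10 weeks and kept in 4 μM. Parasites were exposed to increasing drug concentrations for 72 h at 28°C and viability was read by MTT. EC50 is 50% growth inhibition; resistance index is the R4/WT EC50 ratio.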

Leishmania major [2] = assay: Resistant index, ratio of EC50 for tafenoquine-resistant promastigotes of Leishmania major R4 to EC50 for promastigotes of Leishmania major MHOM/JL/80/Friedlin; format: functional; how it was run: as §1
Leishmania major [3] = assay: Antileishmanial activity against tafenoquine-resistant promastigotes of Leishmania major R4 assessed as inhibition of parasite growth after 72 hrs by MTT assay; format: functional, organism-based; conditions: R4, 72 h; how it was run: as §1
Leishmania major [4] = assay: Induction of acidification in tafenoquine-resistant promastigotes of Leishmania major R4 assessed as decrease of pH at 20 mM after 30 mins; format: functional, organism-based
How it was run: (§2)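 R4 or revertant promastigotes (R4 grown 1 month drug-free) were loaded with BCECF-AM (5 μg/ml, 30 min, 28°C) and washed. Cells at 2 × 10^7/ml in culture medium then received 5 μM TFQ or 20 mM sodium azide for 1–30 min. pHi came from the 490/440 nm excitation ratio (emission 535 nm), calibrated with nigericin-treated cells at set pH values.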

Leishmania major [5] = assay: Effect on ATP synthesis in tafenoquine-resistant promastigotes of Leishmania major R4 assessed as increase of ATP level at up to 20 uM after 60 mins by celltiter- glo luminescent assay; format: functional, organism-based
How it was run: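 Promastigotes at 4 × 10^6/ml were incubated in culture medium with 1, 2, 5, 10 or 20 μM TFQ for 60 min. ATP was measured by CellTiter-Glo: an aliquot was mixed with an equal volume of reagent, held 10 min in the dark, and luminescence was read.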

Leishmania major [6] = assay: Induction of acidification in tafenoquine-resistant promastigotes of Leishmania major revert R4 assessed as decrease of pH at 5 uM after 30 mins; format: functional, organism-based; how it was run: as §2
Leishmania major [7] = assay: Drug uptake in promastigotes of tafenoquine-resistant promastigotes of Leishmania major revert R4 assessed per mg of protein at 5 uM after 15 mins by spectrofluorometric technique in presence of ammonium chloride; conditions: in vitro, 0.25 h
Leishmania major [8] = assay: Drug uptake in wild type promastigotes of Leishmania major MHOM/JL/80/Friedlin assessed per mg of protein at 5 uM after 15 mins by spectrofluorometric technique; format: ADME, organism-based; conditions: in vivo, 0.25 h
How it was run: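 L. major Friedlin promastigotes, grown 48 h at 28°C in RPMI 1640 with 20% iFBS, were used at 2 × 10^7/ml. Cells were exposed to 5 µM TFQ for 15 min at 28°C in culture medium, washed twice in PBS and lysed in 10% SDS, pH 4. Emission was read at 360–460 nm with excitation at 340 nm.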

Leishmania major [9] = assay: Drug uptake in promastigotes of tafenoquine-resistant promastigotes of Leishmania major R4 at 2.5 uM after 5 mins by spectrofluorometric technique; format: ADME, organism-based; conditions: in vivo
Leishmania major [10] = assay: Drug uptake in promastigotes of tafenoquine-resistant promastigotes of Leishmania major revert R4 assessed per mg of protein at 5 uM after 15 mins by spectrofluorometric technique; format: ADME, organism-based; conditions: in vivo, 0.25 h
How it was run: (§3)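 Promastigotes at 2 × 10^7/ml were given 5 μM TFQ for 15 min at 28°C in culture medium, washed twice with PBS and lysed in 10% SDS, pH 4. TFQ was read fluorimetrically with excitation at 340 nm and emission at 360–460 nm. For the alkalinization condition, parasites were pretreated with 20 mM NH4Cl for 1 min and then given TFQ in the continued presence of NH4Cl for 15 min.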

Leishmania major [11] = assay: Drug uptake in promastigotes of tafenoquine-resistant promastigotes of Leishmania major R4 assessed per mg of protein at 5 uM after 15 mins by spectrofluorometric technique; format: ADME, organism-based; conditions: in vivo, 0.25 h; how it was run: as §3
Leishmania major [12] = assay: Drug uptake in wild type promastigotes of Leishmania major MHOM/JL/80/Friedlin at 2 uM after 5 mins by spectrofluorometric technique; format: ADME, organism-based; conditions: in vivo
Leishmania major [13] = assay: Drug uptake in wild type promastigotes of Leishmania major MHOM/JL/80/Friedlin assessed per mg of protein at 5 uM after 15 mins by spectrofluorometric technique in presence of ammonium chloride; conditions: in vivo, 0.25 h
Leishmania major [14] = assay: Drug uptake in promastigotes of tafenoquine-resistant promastigotes of Leishmania major revert R4 at 5 uM after 5 mins by spectrofluorometric technique; format: ADME, organism-based; conditions: in vivo
Leishmania major [15] = assay: Induction of acidification in tafenoquine-resistant promastigotes of Leishmania major R4 assessed as decrease of pH at 5 uM after 30 mins; format: functional, organism-based; how it was run: as §2
Leishmania major [16] = assay: Induction of acidification in wild type promastigotes of Leishmania major MHOM/JL/80/Friedlin assessed as decrease of pH at 5 uM after 30 mins; format: functional, organism-based
How it was run: (§4)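 Promastigotes were loaded with BCECF-AM (5 µg/ml) in pH 7.4 standard buffer for 30 min at 28°C and washed twice. Cells at 2 × 10^7/ml in culture medium then received 20 mM sodium azide or 5 µM TFQ for 1, 3, 5, 10 or 30 min. The ratio at excitation 490/440 nm, emission 535 nm, was converted to pHi with a nigericin calibration curve.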

Leishmania major [17] = assay: Induction of acidification in wild type promastigotes of Leishmania major MHOM/JL/80/Friedlin assessed as decrease of pH at 20 mM after 30 mins; format: functional, organism-based; how it was run: as §4
Leishmania major [18] = assay: Induction of acidification in tafenoquine-resistant promastigotes of Leishmania major revert R4 assessed as decrease of pH at 20 mM after 30 mins; format: functional, organism-based; how it was run: as §2
Leishmania major [19] = assay: Drug uptake in promastigotes of tafenoquine-resistant promastigotes of Leishmania major R4 assessed per mg of protein at 5 uM after 15 mins by spectrofluorometric technique in presence of ammonium chloride; conditions: in vitro, 0.25 h
Leishmania major [20] = assay: Effect on ATP synthesis in wild type promastigotes of Leishmania major MHOM/JL/80/Friedlin assessed as decrease of ATP level up to 20 uM after 60 mins by celltiter- glo luminescent assay; format: functional, organism-based
How it was run: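 Promastigotes at 4 × 10^6/ml were held in culture medium with TFQ at 1, 2, 5, 10 or 20 µM for 60 min. Cells were mixed 1:1 with CellTiter-Glo and kept 10 min in the dark. Luminescence, proportional to ATP, was then read.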

| SMILES | EC50 (Leishmania major [1]) | Ratio EC50 (Leishmania major [2]) | EC50 (Leishmania major [3]) | also measured |
| --- | --- | --- | --- | --- |
| CCN(CC)CCCCCCNc1cc(OC)cc2c(C)ccnc12.Cl.Cl | 12 µM | 2 | 24.5 µM |  |
| C[C@@H]1[C@H](O)[C@@H](C)/C=C/C=C/C=C/C=C/C=C/C=C/C=C/[C@H](O[C@@H]2O[C@H](C)[C@@H](O)[C@H](N)[C@@H]2O)C[C@@H]2O[C@](O)(C[C@@H](O)C[C@@H](O)[C@H](O)CC[C@@H](O)C[C@@H](O)CC(=O)O[C@H]1C)C[C@H](O)[C@H]2C(=O)O [AMPHOTERICIN B] | 1.87 µM | 1.7 | 3.16 µM |  |
| CCN(CC)CCCC(C)Nc1ccnc2cc(Cl)ccc12 (stereo not drawn) [CHLOROQUINE] | 18.8 µM | 1.3 | 23.8 µM |  |
| COc1cccc2c1C(=O)c1c(O)c3c(c(O)c1C2=O)C[C@@](O)(C(C)=O)C[C@@H]3O[C@H]1C[C@H](N)[C@H](O)[C@H](C)O1 [DAUNORUBICIN] | 0.22 µM | 1.7 | 0.38 µM |  |
| CC(=O)N1CCN(c2ccc(OCC3COC(Cn4ccnc4)(c4ccc(Cl)cc4Cl)O3)cc2)CC1 (stereo not drawn) [KETOCONAZOLE] | 20 µM | 1.4 | 28.1 µM |  |
| OC(c1cc(C(F)(F)F)nc2c(C(F)(F)F)cccc12)C1CCCCN1 (stereo not drawn) [MEFLOQUINE] | 12.5 µM | 1.1 | 13.9 µM |  |
| CCCCCCCCCCCCCCCCOP(=O)([O-])OCC[N+](C)(C)C [MILTEFOSINE] | 17.7 µM | 1.5 | 25.7 µM |  |
| NC[C@@H]1O[C@H](O[C@H]2[C@@H](O)[C@H](O[C@@H]3[C@@H](O)[C@H](N)C[C@H](N)[C@H]3O[C@H]3O[C@H](CO)[C@@H](O)[C@H](O)[C@H]3N)O[C@@H]2CO)[C@H](N)[C@@H](O)[C@@H]1O [PAROMOMYCIN] | 4.29 µM | 1 | 3.98 µM |  |
| N=C(N)c1ccc(OCCCCCOc2ccc(C(=N)N)cc2)cc1 [PENTAMIDINE] | 0.28 µM | 1.8 | 0.45 µM |  |
| COc1cc(NC(C)CCCN)c2ncccc2c1 (stereo not drawn) [PRIMAQUINE] | 27.7 µM | 1.9 | 53 µM |  |
| C=C[C@H]1CN2CC[C@H]1C[C@H]2[C@H](O)c1ccnc2ccc(OC)cc12 [QUININE] | 9.41 µM | 1 | 9.53 µM |  |
| COc1cc(C)c2c(Oc3cccc(C(F)(F)F)c3)c(OC)cc(NC(C)CCCN)c2n1 (stereo not drawn) [TAFENOQUINE] | 2.24 µM | 2.5 | 5.49 µM | Activity (Leishmania major [4]): inactive; Activity (Leishmania major [5]): Active; Activity (Leishmania major [6]): Active; Drug uptake (Leishmania major [7]): 8524 a.u.; Drug uptake (Leishmania major [8]): 10775 a.u.; Drug uptake (Leishmania major [9]): Active; Drug uptake (Leishmania major [10]): 9657 a.u.; Drug uptake (Leishmania major [11]): 8809 a.u.; Drug uptake (Leishmania major [12]): Active; Drug uptake (Leishmania major [13]): 7009 a.u.; Drug uptake (Leishmania major [14]): Active; Activity (Leishmania major [15]): inactive; Activity (Leishmania major [16]): Active; Activity (Leishmania major [17]): Active; Activity (Leishmania major [18]): Active; Drug uptake (Leishmania major [19]): 8462 a.u.; Activity (Leishmania major [20]): Active |
